Unmarked numbers belong to inactive results. Activity calls are given as the source filed them. The rule behind the calls is not given here.

A short description of this test: Hsp70 transcriptional activators, SAR follow-up, cell-based, HeLa, Hsp70 promoter luciferase, luminescence (AID 651950). To be noted: HeLa hsp70.1pr-luc reporter; at 99 µM (top of the series). In outline: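 Read-out: % activation relative to DMSO and MG132 controls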
For `O=C1NC(=O)C(=C/C=C/c2ccc(Br)cc2)C(=O)N1`, the activation was -0.8% (active). To `COc1ccc(/C=C/C=C2C(=O)NC(=O)NC2=O)cc1` belongs -1.7% (active); to `O=C1NC(=O)C(=C/C=C/c2cccnc2)C(=O)N1`, 22.5%. Consider `CN(C)c1ccc(/C=C/C=C2C(=O)NC(=O)NC2=O)cc1`, for which the activation is 0.4%. On to `O=C1NC(=O)C(=C/C=C/c2ccco2)C(=O)N1`, for which the activation is -0.7% (active). Consider `O=C1NC(=O)C(=C/C=C/c2ccc(Cl)cc2)C(=O)N1`, for which the activation is -1.1% (active). Consider `O=C1NC(=O)C(=C/C=C/c2ccc([N+](=O)[O-])cc2)C(=O)N1`, for which the activation was -1.1% (active). Take `C=CCN1C(=O)NC(=O)/C(=C/C=C/c2ccccc2)C1=O`: the activation is -1.7% (active).

With `O=C1NC(=O)N(Cc2ccccc2)C(=O)/C1=C/C=C/c1ccccc1`, the activation was -1.2% (active).

The record behind these values is PubChem BioAssay AID651950 (The Scripps Research Institute Molecular Screening Center, 2012).
